HNF4A DNA FP: change in binding of human HNF4A to DNA, primary screen, biochemical, fluorescence polarization, FITC-DNA; activity change, % at 10 µM; 0.3% of 360,000 active; AID 1224865, 2016; 1 h; in the data active = activity change above about 30%, passing the limit was not always enough
Target sequence (P41235 whole entry, looked up): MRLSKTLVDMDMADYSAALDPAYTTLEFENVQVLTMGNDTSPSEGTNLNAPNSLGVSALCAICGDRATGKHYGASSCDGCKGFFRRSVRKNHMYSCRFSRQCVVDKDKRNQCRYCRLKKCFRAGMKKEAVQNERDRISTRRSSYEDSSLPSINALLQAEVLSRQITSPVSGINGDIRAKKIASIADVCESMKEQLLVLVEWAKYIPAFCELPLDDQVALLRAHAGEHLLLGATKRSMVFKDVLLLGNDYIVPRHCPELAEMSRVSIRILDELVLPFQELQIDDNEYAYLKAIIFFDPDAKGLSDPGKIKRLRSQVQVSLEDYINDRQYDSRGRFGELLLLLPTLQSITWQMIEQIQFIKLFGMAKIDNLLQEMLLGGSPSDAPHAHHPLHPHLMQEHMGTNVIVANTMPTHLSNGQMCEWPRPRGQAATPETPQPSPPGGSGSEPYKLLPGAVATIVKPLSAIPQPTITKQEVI
Rpn11 inh: Rpn11 (PSMD14) deubiquitinase inhibitors, primary screen, biochemical, fluorescence polarization, uHTS. human 26S proteasome, Ub4-pepOG fluorescence polarization; 20S core pre-blocked with epoxomicin. 0.59% of 360,000 active. AID 588493, 2011. inhibition, % at 20 µM;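 active = inhibition at 20 µM, scaled to each plate's controls, above about 33%, limit read from the data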
CSN inh: inhibitors of CSN-mediated cullin deneddylation, primary screen, biochemical, fluorescence polarization, uHTS; inhibition, % at 12.5 µM; 0.38% of 360,000 active; Purified CSN, SCF-Nedd8-OG deneddylation; COP9 signalosome complex subunit 5 (Homo sapiens), Q92905;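 active = pattern-corrected inhibition above about 35%, with an unprinted fluorescence ratio check between 0.5 and 1.5, limit read from the data, passing the limit was not always enough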;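 also: 0% = enzyme with substrate and 100% = substrate without enzyme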
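Test system: purified human Csn5 enzyme expressed in HEK293T cells. Amount: 0.24 nM enzyme. Reagent: SCFSkp2-Nedd8OG substrate at 10 nM final. Schedule: 90 min incubation of compound, enzyme and substrate at room temperature. Detection: fluorescence polarization. Read-out: % inhibition of substrate cleavage by Csn5.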
TPT1 inh: Candida albicans TPT1 enzyme inhibitors, primary screen, biochemical, fluorescence polarization; tRNA 2'-phosphotransferase TPT1 (Candida albicans SC5314); recombinant caTPT1, FP RNA substrate dephosphorylation; inhibition, % at 5 µM; 0.81% of 300,000 active;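 active = inhibition above the mean of all tested compounds plus 3 SD, set per screening campaign, cut at about 24% in these data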;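 also: plate controls were DMSO alone for no effect and ferristatin control at 100 nM for full effect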
SENP1 FRET inh: human SENP1 catalytic domain inhibitors, primary screen, biochemical, FRET, uHTS; recombinant SENP1 catalytic domain, CyPet-SUMO1-YPet FRET cleavage; inhibition, % at 10 µM; 0.21% of 360,000 active; AID 624204, 2012;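 active = inhibition at least 30% at 10 µM, raw YFP signal under a set limit, fluorescence ratio 0.5 to 1.5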;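 also: 0% = enzyme with DMSO and 100% = no enzyme wells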
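Test system: recombinant human SENP1 catalytic domain, His6-tagged / Medium: pH 8 Tris buffer with EDTA, NaCl, BME, BSA, NP40, catalase / Also added: SUMO1 FRET substrate flanked by Cypet and Ypet, 25 nM / Times: 50 min reaction at room temperature / Signal: FRET, CFP and YFP emission / Control set: no-enzyme low control and enzyme-plus-DMSO high control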
ATG4B inh: ATG4B protease inhibitors, primary screen, biochemical, fluorescence, uHTS; Cysteine protease ATG4B (Homo sapiens), Q9Y4P1; AID 504462, 2011; inhibition, % at 8.33 µM; ATG4B cleavage of LC3-PLA2, NBD-HPC fluorescence, 1 h; 0.51% of 340,000 active; in the data active = inhibition above about 40%
The depositor's hits bear a star; · = no result shown; + = active, no number; ! = not confirmed by another sample. Hits are enriched below; roughly 2% of the tested compounds scored in any of these assays.

SMILES	HNF4A DNA FP	Rpn11 inh	CSN inh	TPT1 inh	SENP1 FRET inh	ATG4B inh
O=C1Cc2ccccc2C(=O)N1	3	·	35*	·	-9	·
CCCCCN1C(=O)/C(=C/c2c(N3CCc4ccccc4C3)nc3ccccn3c2=O)SC1=S	98	·	64	82*	-26	-2
CC(C)C[C@H]1CN(CCCC[C@@H]2CNC(=O)C(=O)N2Cc2ccccc2)C(=O)C(=O)N1CC1CCCCC1	4	·	-7	·	1	·
Cc1ccc(-n2ncc3c(=O)n(CC(=O)N4CCN(C(=O)c5ccco5)CC4)cnc32)cc1	-5	-1	-4	·	-4	-8
C=CCNC(=O)c1cccc2c1C(=O)c1ccc(N3CCCC3)cc1S2(=O)=O	65	·	36*	·	-22	-7
Cc1cccc(NC(=O)COC(=O)CN2C(=O)c3ccccc3C2=O)c1	2	5	-3	·	3	·
O=C(COc1ccc(/C=N/NC(=O)c2ccccc2O)cc1)Nc1ccc([N+](=O)[O-])cc1	-4	13	43*	1	5	-3
COC(=O)c1cc(C(=O)OCC(=O)c2ccc3c(c2)NC(=O)CO3)cc([N+](=O)[O-])c1	6	-1	70*	·	-1	1
Nc1cccc(C(=O)OCC(=O)Nc2cccc3c2C(=O)c2ccccc2C3=O)c1	-61	-108	-26	-22	33*	1
O=C(/C=C/c1ccc(NC(=O)c2ccccc2-c2ccccc2C(=O)O)cc1)c1ccccc1	31	·	51*	20	-25	17
O=C(NC1CCCC1)c1cnn2c(C(F)(F)F)cc(-c3ccc4c(c3)OCO4)nc12	70*	·	22	-4	-26	-3
Cn1ccnc1SCC(=O)Nc1ccc(Br)cc1C(F)(F)F	-2	4	1	-1	1	-2
Cc1ccc2nc(NC(=O)C3CCCN(S(=O)(=O)c4cccc5nonc45)C3)sc2c1 (stereo not given)	·	·	·	10	·	·
CCN(C[C@H]1N[C@@](C)(C(=O)OC)[C@H]2C(=O)N(Cc3ccccc3)C(=O)[C@@H]12)C(=O)Nc1ccc(OC)cc1	6	7	-6	·	2	-3
CCOc1ccc(N/C=C/C(=O)c2ccc(OC)cc2)c([N+](=O)[O-])c1	-6	-24	9	-3	37*	-9
COc1ccc(C2=NN3C(C2)c2ccccc2OC3c2cccs2)cc1 (stereo not given)	6	40*	9	9	-31	6
CCCC(=Nc1ccc(N)cc1)C1=C(O)C(C(=O)OC)C(C)(C)CC1=O (stereo not given)	0	-1	5	-6	44*	-6
Cc1ccc(N2C(=O)CSCC2=O)cc1	1	1	4	1	0	-5
CCCSc1nc2sc3c(c2c(=O)[nH]1)CCN(Cc1ccccc1)C3	17	65*	12	82*	-19	-2
O=S(=O)(c1cnc[nH]1)N1CCc2ccccc21	103	·	73*	4	-32	-4
CCOc1cc(/C=C2\SC(=Nc3ccc(CC)cc3)NC2=O)ccc1OCC(=O)O	5	2	7	-1	-95	9
Fc1cccc2sc(Nc3nnc(-c4ccccc4)o3)nc12	-5	24	-1	-4	-35	5
COCCCn1c(=O)/c(=C\c2ccc(OC(F)F)c(OC)c2)s/c1=C(/C#N)C(=O)NCCOC	74*	·	57*	14	-34	-9
CN(C)c1ccc(/C=C/C(O)=C2/C(=O)N(C)C3(C)CC2c2ccccc2O3)cc1 (stereo not given)	·	·	·	188*	·	·
CNc1ncnc2c1ncn2[C@H]1CN(Cc2ccco2)C[C@@H](CO)O1	-4	1	-4	·	0	·
SMILES	HNF4A DNA FP	Rpn11 inh	CSN inh	TPT1 inh	SENP1 FRET inh	ATG4B inh
CCCCc1ccc(S(=O)(=O)NC(=O)C2(C)CCN2C(=O)c2cccc(F)c2)cc1 (stereo not given)	0	-6	-3	·	-1	·
CCOC(=O)C1=C(C)N=c2s/c(=C/c3ccc(OCC(=O)O)cc3)c(=O)n2C1c1cc(OC)c(OC)c(OC)c1 (stereo not given)	1	16	4	11	-31	0
COc1ccc(OC)c(NC(=O)CCC(=O)N(Cc2ccc(OC)c(OC)c2)c2nccs2)c1	-3	0	43*	-4	1	-4
Cc1ccc2oc(=O)n(Cc3ccc(F)cc3)c2c1	-1	0	0	1	-1	-3
N#Cc1cc2ccccc2nc1SCC(=O)Nc1ccc(S(=O)(=O)N2CCCC2)cc1	11	·	4	14	2	-13
COc1ccc2c(c1)CCC1C2=NN(/C(C)=C\C(C)=O)C1c1ccc(F)cc1 (stereo not given)	53*	51*	30	13	-54	-15
CCOC(=O)CC1C(=O)NCCN1c1nc2ccc(C)cn2c(=O)c1/C=C1\SC(=S)N(C(C)CC)C1=O (stereo not given)	·	·	·	137*	·	·
CC1=C(C(=O)Nc2ccccc2)C(c2ccccc2[N+](=O)[O-])NC(=O)N1 (stereo not given)	7	-1	12	-1	-18	1
Cc1ccc(NC(=O)c2ccccc2)cc1C	-1	4	-1	2	3	-14
Cc1ccc(-n2nnnc2SCC(=O)NCC2(N3CCOCC3)CCCCC2)c(C)c1	-1	0	-5	·	0	-3
Cc1ccc(S(=O)(=O)N(CC(=O)Nc2ccc(Cl)c([N+](=O)[O-])c2)C2CCCCC2)cc1	-4	-10	4	-2	-8	16
Nc1cc(Cl)nc(N/N=C/c2c(O)ccc3ccccc23)n1	2	9	-2	0	48*	-39
COC(=O)c1sccc1NC(=O)c1ccc(C#N)cc1	3	61*	9	1	-1	5
CCOc1cc(/C=N/NC(=O)c2nnn(-c3nonc3N)c2C)ccc1OCc1ccc(C)cc1	25	8	41*	·	0	·
Cc1cc(N2CCC(C)CC2)c(F)cc1[N+](=O)[O-]	4	6	2	1	-2	-1
O=C(NN=C1CCCCCC1)c1cc2ccccc2cc1O	-6	6	-1	15	-30	-4
CC(=O)C1=C(C)NC(SCC(=O)c2cc(Cl)ccc2Cl)=C(C#N)C1c1ccco1 (stereo not given)	10	47*	8	16	-27	3
